The source of these data is ChEMBL document CHEMBL4609993, “The architecture of hydrogen and sulfur σ-hole interactions explain differences in the inhibitory potency of C-β-d-glucopyranosyl thiazoles, imidazoles and an N-β-d glucopyranosyl tetrazole for human liver glycogen phosphorylase and offer new insights to structure-based design” (Bioorg Med Chem, 2020).

For data set [1], the target named is T1, Glycogen phosphorylase, liver form (Homo sapiens, UniProt P06737).
T1 sequence (P06737 whole entry): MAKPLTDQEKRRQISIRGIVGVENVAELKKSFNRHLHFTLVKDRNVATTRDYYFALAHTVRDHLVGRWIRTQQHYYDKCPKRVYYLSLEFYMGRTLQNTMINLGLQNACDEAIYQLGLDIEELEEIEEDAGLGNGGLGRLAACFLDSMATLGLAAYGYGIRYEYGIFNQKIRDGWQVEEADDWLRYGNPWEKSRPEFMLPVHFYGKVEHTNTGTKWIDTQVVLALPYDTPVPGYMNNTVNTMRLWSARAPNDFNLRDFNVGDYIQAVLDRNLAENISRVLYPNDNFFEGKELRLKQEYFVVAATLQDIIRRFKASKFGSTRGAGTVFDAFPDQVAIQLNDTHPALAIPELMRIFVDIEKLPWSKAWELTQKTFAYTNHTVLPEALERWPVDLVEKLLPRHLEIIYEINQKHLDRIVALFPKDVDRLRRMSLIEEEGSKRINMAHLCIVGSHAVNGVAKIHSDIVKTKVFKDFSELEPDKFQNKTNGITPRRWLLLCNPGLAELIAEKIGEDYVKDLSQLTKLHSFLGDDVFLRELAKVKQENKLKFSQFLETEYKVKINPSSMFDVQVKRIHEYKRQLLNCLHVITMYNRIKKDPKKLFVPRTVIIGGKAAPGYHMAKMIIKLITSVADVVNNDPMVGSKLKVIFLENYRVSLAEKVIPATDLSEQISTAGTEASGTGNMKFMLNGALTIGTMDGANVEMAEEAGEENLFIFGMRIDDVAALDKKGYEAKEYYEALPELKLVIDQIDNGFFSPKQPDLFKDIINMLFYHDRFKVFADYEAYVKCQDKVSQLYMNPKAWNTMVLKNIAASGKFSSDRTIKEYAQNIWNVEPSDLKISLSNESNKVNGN
Put plainly: Inhibition of human liver GPa using Glc-1-P as substrate incubated for 15 mins.

Data set [2] can be described thus: Inhibition of rabbit muscle GPa using Glc-1-P as substrate incubated for 15 mins. Further details: species or system Oryctolagus cuniculus.
Data set [3] is described as follows: Inhibition of rabbit muscle GPb using Glc-1-P as substrate incubated for 15 mins. Further details: species or system Oryctolagus cuniculus. Summed up:
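Recombinant or rabbit muscle GP assayed by an earlier method. Initial velocities were taken from pseudo-first-order rate constants via the first-order rate equation. Ki came from non-linear regression with explicit weighting of apparent Km against inhibitor concentration, using 4–5 inhibitor levels per compound spanning 1–300 μM.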

Data set [4] has as its system HepG2. Put plainly: Cytotoxicity against human HepG2 cells assessed as reduction in cell viability at >200 uM incubated for 24 hrs by MTT assay. In kind it is cell-based. The following applies: hepg2, 24 h.
Data set [5] is described as follows: Inhibition of rabbit muscle GPb using alpha-D-glucose-1-phosphate as substrate by Lineweaver-Burk plot analysis. On the set-up: species or system Oryctolagus cuniculus.
Data set [6] in a line: Cytotoxicity against human HepG2 cells assessed as reduction in cell viability at 200 and 300 uM incubated for 3 hrs by MTT assay. In kind it is cell-based. The following applies: read-out: INH. (Tetrazolium dyes change colour on reduction, which living cells bring about.)
Data set [7] addresses T2, Glycogen phosphorylase, liver form (Homo sapiens) (UniProt P06737).
T2 sequence (whole entry): T1 sequence (P06737 whole entry)
Put plainly: Inhibition of GP in human HepG2 cells assessed as reduction in GP activity at 500 uM incubated for 3 hrs by Bradford reagent based assay relative to control. In kind it is cell-based. The gist of the method:
(§1)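 HepG2 cells were seeded at 1.0×10^6 per 60 mm dish and attached for 16–18 h. Glycogen was loaded for 16–18 h with 10 nM dexamethasone, 25 mM glucose and 100 nM insulin. Cells were then exposed to inhibitor or vehicle for 3 h in 5 mM glucose plus 100 nM glucagon. Lysates were sonicated in Tris pH 7.5/Triton/PMSF and cleared at 12,000 g. GP activity (nmol/min/mg, Bradford protein) came from a linear fit of 5 time points.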

Data set [8] addresses T2, Glycogen phosphorylase, liver form (Homo sapiens). Put plainly: Inhibition of GP in human HepG2 cells assessed as reduction in GP activity at 100 uM incubated for 3 hrs by Bradford reagent based assay relative to control. In kind it is cell-based. The gist of the method:
as §1

Data set [9] relates to HepG2. Nature of the data set: Cytotoxicity against human HepG2 cells assessed as reduction in cell viability at 100 uM measured after 3 and 24 hrs by MTT assay. In kind it is cell-based. Particulars: hepg2, 24 h.
For data set [10], the target named is T2, Glycogen phosphorylase, liver form (Homo sapiens). Nature of the data set: Inhibition of GP in human HepG2 cells assessed as reduction in GP activity at 335 uM incubated for 3 hrs by Bradford reagent based assay relative to control. In kind it is cell-based. The gist of the method:
as §1

For the molecule `OC[C@H]1O[C@@H](n2nnc(-c3ccccc3)n2)[C@H](O)[C@@H](O)[C@@H]1O`, the Ki – broadly, the dissociation constant of the complex between target and ligand, obtained from inhibition or displacement – is 134 µM in data set [1], 146 µM in data set [2] and 162 µM in data set [3].

For the molecule `OC[C@H]1O[C@@H](c2nc(-c3ccccc3)n[nH]2)[C@H](O)[C@@H](O)[C@@H]1O`, the Ki in [2] was 1.74 µM.

In the case of `OC[C@H]1O[C@@H](c2csc(-c3ccc4ccccc4c3)n2)[C@H](O)[C@@H](O)[C@@H]1O`, the values for the Ki in data set [1], in [2] and in data set [5] were 43.6 µM, 28 µM and 26.2 µM, respectively. Besides, the Activity result in the data set on HepG2 [4] is reported as “Toxic”. Also, the cytotoxicity at 3 h in data set [6] was under 10%. Besides, the inhibition – broadly, the share of the control response that was lost under treatment – in data set [7] is under 25%.

For `OC[C@H]1O[C@@H](c2c[nH]c(-c3ccc4ccccc4c3)n2)[C@H](O)[C@@H](O)[C@@H]1O`, the results for the Ki in [1], in data set [2] and in data set [5] were 3.2 µM, 1.6 µM and 4.58 µM, respectively. Moreover, the inhibition in data set [8] was 60%. The Activity result in the data set on HepG2 [9] is recorded as “Non-Toxic”.

On to `OC[C@H]1O[C@@H](c2nc(-c3ccccc3)cs2)[C@H](O)[C@@H](O)[C@@H]1O`, for which the Ki in [1] turned out to be 180 µM; in [2], 157 µM.

With `OC[C@H]1O[C@@H](c2nc(-c3ccc4ccccc4c3)cs2)[C@H](O)[C@@H](O)[C@@H]1O`, the results for the Ki in data set [1] and in data set [2] were 78 µM and 69.1 µM, respectively.

Take `OC[C@H]1O[C@@H](c2csc(-c3ccccc3)n2)[C@H](O)[C@@H](O)[C@@H]1O`: the values for the Ki in data set [1], in [2] and in [5] were 172 µM, 75.6 µM and 326 µM, respectively.

Turning to `OC[C@H]1O[C@@H](c2c[nH]c(-c3ccccc3)n2)[C@H](O)[C@@H](O)[C@@H]1O`, the Ki turned out to be 25.9 µM in data set [1], 17.7 µM in data set [2] and 68.6 µM in data set [5]. In the data set with HepG2 [4], the Activity result is reported as “Toxic”. Also, the inhibition in [10] was determined as 50%; in [7], 60%.
